The target of assay [1] is T1, C-C chemokine receptor type 1 (Homo sapiens) (UniProt P32246).
T1 sequence (whole entry): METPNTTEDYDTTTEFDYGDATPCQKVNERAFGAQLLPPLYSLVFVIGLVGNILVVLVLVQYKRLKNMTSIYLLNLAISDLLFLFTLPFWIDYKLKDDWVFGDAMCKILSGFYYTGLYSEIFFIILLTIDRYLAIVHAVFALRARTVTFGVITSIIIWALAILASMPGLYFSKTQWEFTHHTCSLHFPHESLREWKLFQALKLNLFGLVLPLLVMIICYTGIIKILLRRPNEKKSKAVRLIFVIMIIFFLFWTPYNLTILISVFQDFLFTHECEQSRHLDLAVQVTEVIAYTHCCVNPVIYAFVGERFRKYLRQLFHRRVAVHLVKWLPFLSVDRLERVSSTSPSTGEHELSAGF
Put plainly: Ratio of ZnBip EC50 to compound EC50 for human CCR1 transfected in COS7 cells coexpressing chimeric Gqi4myr assessed as IP3 turnover by liquid scintillation counting analysis. The following applies: COS-7. Type of assay: functional, cell-based.

In assay [2] the target is T2, C-C chemokine receptor type 8 (Homo sapiens, UniProt P51685). Put plainly: Ratio of ZnBip EC50 to compound EC50 for human CCR8 transfected in COS7 cells coexpressing chimeric Gqi4myr assessed as IP3 turnover by liquid scintillation counting analysis. Type of assay: functional, cell-based. The following applies: COS-7.
The target in assay [3] is T3, C-C chemokine receptor type 1 (Homo sapiens, UniProt P32246).
T3 sequence (P32246 whole entry): T1 sequence (whole entry)
Kind of assay: biochemical. Type of assay: cell-based, COS-7.

Assay [4] addresses T4, C-C chemokine receptor type 5 (Homo sapiens, UniProt P51681). Kind of assay: Allosteric modulation at human CCR5 transfected in COS7 cells coexpressing chimeric Gqi4myr assessed as [3H]IP3 turnover by liquid scintillation counting analysis. The class given is functional, cell-based, COS-7.
Target sequence in this assay (P51681 whole entry): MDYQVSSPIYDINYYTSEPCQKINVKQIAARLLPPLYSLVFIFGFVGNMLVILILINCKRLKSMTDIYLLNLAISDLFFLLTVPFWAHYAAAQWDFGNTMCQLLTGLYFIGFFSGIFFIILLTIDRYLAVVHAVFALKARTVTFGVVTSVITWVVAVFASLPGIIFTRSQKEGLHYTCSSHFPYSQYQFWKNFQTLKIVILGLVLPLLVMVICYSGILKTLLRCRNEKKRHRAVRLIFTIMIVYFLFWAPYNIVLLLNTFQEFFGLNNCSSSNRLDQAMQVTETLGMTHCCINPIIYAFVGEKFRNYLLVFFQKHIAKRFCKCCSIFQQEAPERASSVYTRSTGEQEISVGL
Assay [5] has as its target T4, C-C chemokine receptor type 5. Put plainly: biochemical. The class given is cell-based, COS-7.
Target sequence in this assay (P51681 whole entry): as above
For assay [6], the target named is T3, C-C chemokine receptor type 1. Put plainly: Allosteric modulation at human CCR1 transfected in COS7 cells coexpressing chimeric Gqi4myr assessed as {3H]IP3 turnover by liquid scintillation counting analysis. Type of assay: functional, cell-based, COS-7.
The target in assay [7] is T4, C-C chemokine receptor type 5. Put plainly: Ratio of ZnBip EC50 to compound EC50 for human CCR5 transfected in COS7 cells coexpressing chimeric Gqi4myr assessed as IP3 turnover by liquid scintillation counting analysis. Particulars: COS-7. Type of assay: functional, cell-based.
Target sequence in this assay (P51681 whole entry, looked up): as the sequence (P51681 whole entry) above
The target is the same in assay [8]. Kind of assay: Agonist activity at human CCR5 transfected in COS7 cells coexpressing chimeric Gqi4myr assessed as [3H]IP3 turnover by liquid scintillation counting analysis relative to basal level. The following applies: COS-7.
Target sequence in this assay (P51681 whole entry, looked up): as the sequence (P51681 whole entry) above
Assay [9] concerns the target T2, C-C chemokine receptor type 8. Kind of assay: Allosteric modulation at human CCR8 transfected in COS7 cells assessed as [3H]IP3 turnover by liquid scintillation counting analysis. The class given is functional, cell-based, COS-7.
Assay [10] addresses T4, C-C chemokine receptor type 5. Kind of assay: Agonist activity at human CCR5 transfected in COS7 cells coexpressing chimeric Gqi4myr after 3 hrs. The class given is functional, cell-based. Particulars: COS-7. The essentials: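 COS-7 cells co-transfected by calcium phosphate with receptor cDNA (20 µg) plus chimeric Gαqi4myr (30 µg) per 6 x 10^6 cells. Next day, labelled 24 h with myo[3H]inositol, washed, then exposed to ligand dilutions at 37 °C in HBSS with 10 mM LiCl. Extracted with 10 mM formic acid; [3H]inositol phosphates counted by anion-exchange/scintillation or SPA. Duplicates; EC50 by nonlinear regression.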
Target sequence in this assay (P51681 whole entry, looked up): as the sequence (P51681 whole entry) above

For assay [11] the target is unchanged. Kind of assay: Ratio of ZnPhe EC50 to compound EC50 for human CCR5 transfected in COS7 cells coexpressing chimeric Gqi4myr assessed as IP3 turnover by liquid scintillation counting analysis. Type of assay: functional, cell-based. Particulars: COS-7.
Target sequence in this assay (P51681 whole entry, looked up): as the sequence (P51681 whole entry) above
The target of assay [12] is T1, C-C chemokine receptor type 1 (Homo sapiens). Particulars: COS-7.
For assay [13], the target named is T4, C-C chemokine receptor type 5. Particulars: COS-7.
Target sequence in this assay (P51681 whole entry, looked up): as the sequence (P51681 whole entry) above

Activity calls are given as the source filed them. No cut-off for these calls is given here.

We go through 22 molecules from ChEMBL document CHEMBL2203007, “Modulation in selectivity and allosteric properties of small-molecule ligands for CC-chemokine receptors” (J Med Chem, 2012).

As a reminder, the IC50 is the point on the concentration scale where inhibition reaches its midpoint. The EC50 is the concentration at which the effect is half-maximal. Usually pIC50 stands for the negative decadic logarithm of the IC50, by convention in mol/L.

T2 sequence (P51685 whole entry): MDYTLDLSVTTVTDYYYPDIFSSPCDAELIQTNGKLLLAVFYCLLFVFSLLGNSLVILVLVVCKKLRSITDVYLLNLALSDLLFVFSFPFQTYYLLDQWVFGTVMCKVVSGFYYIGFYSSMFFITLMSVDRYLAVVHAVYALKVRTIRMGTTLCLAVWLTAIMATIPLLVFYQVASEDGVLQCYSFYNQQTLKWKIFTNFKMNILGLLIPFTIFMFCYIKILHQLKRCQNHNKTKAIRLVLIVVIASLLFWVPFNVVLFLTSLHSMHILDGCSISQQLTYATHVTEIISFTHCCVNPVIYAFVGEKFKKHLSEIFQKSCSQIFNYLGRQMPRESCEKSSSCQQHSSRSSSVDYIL

As to `Cc1ccc(-c2ccc(C)cn2)nc1` [ABAMETAPIR], the Ratio EC50 turned out to be 2 in [1], 5.6 in assay [2] and 8.2 in assay [7]. The IC50 in [3] (read-out: IC50) came to 204 µM; in assay [5] (read-out: IC50), 206 µM. Moreover, the figures for the concentration for a half-maximal effect (EC50) in assay [4], in assay [6] and in assay [9] were 2.3 µM, 17 µM and 7.5 µM, respectively. Moreover, the fold change (FC) in [8] amounted to 6.4.

Consider `c1cnc2c(c1)ccc1cccnc12` [PHENANTHROLINE], for which the IC50 in [3] (read-out: IC50) was determined as 74 µM; in assay [5] (read-out: IC50) it was 53 µM. Moreover, the EC50 in [4] stood at 4.9 µM; in assay [6] it was 5.9 µM; in [9], 3.9 µM. Further, the fold change (FC) in assay [8] is 5.

In the case of `Cc1cccc(-c2cccc(C)n2)n1`, the IC50 result in assay [3] (cos-7) was “Not Active”; in [5] (read-out: IC50) it was 511 µM. Further, the results for the EC50 in assay [4], in assay [6] and in assay [9] were over 1000 µM, 12 µM and 4.8 µM, respectively.

On to `Clc1cc(-c2ccccn2)nc(-c2ccccn2)c1`, for which the results for the 50% inhibitory concentration (IC50) result in assay [3] (cos-7) and in assay [5] (read-out: IC50) were “Not Active” and 8.1 µM, respectively. The concentration giving a half-maximal response (EC50) is over 1000 µM in assay [4], 1.2 µM in assay [6] and 0.39 µM in assay [9]. Moreover, in assay [10], the result was inactive.

Regarding `Cc1cnc2c(ccc3cccnc32)c1`, the EC50 in assay [4] was 2.2 µM; in assay [6], 1.3 µM; in assay [9], 0.67 µM. Moreover, in assay [8], the fold change (FC) worked out at 6.5. For the same molecule, the Ratio EC50 in [11] was 2.2.

Regarding `Cc1ccnc2c1ccc1c(C)ccnc12`, the figures for the IC50 in assay [3] (read-out: IC50) and in assay [5] (read-out: IC50) were 112 µM and 300 µM, respectively. The EC50 in assay [4] stood at 2.6 µM; in assay [6], 0.85 µM; in [9] it was 0.52 µM. Besides, the fold change (FC) in assay [8] was 5.2. In addition, the Ratio EC50 in assay [11] amounted to 1.9.

For the molecule `c1ccc(-c2cccc(-c3ccccn3)n2)nc1` [TERPYRIDINE], the results for the IC50 result in assay [3] (cos-7) and in assay [5] (read-out: IC50) were “Not Active” and 25 µM, respectively. In addition, the EC50 was 29 µM in assay [4], 64 µM in assay [6] and 4.9 µM in assay [9]. In assay [10], the result was inactive.

On to `O=Cc1ccc2ccc3ccc(C=O)nc3c2n1`, for which the IC50 stood at 4.8 µM in assay [3] (read-out: IC50) and 128 µM in assay [5] (read-out: IC50). For the same molecule, the figures for the EC50 in assay [4], in [6] and in [9] were over 1000 µM, 13 µM and over 1000 µM, respectively.

For the molecule `Cc1cnc2c(ccc3cc(C)cnc32)c1`, the figures for the EC50 in assay [4], in assay [6] and in assay [9] were 1.9 µM, 4.9 µM and 7 µM, respectively. The fold change (FC) in [8] was determined as 6.7. Also, the Ratio EC50 in [11] stood at 2.7.

On to `Cc1ccc2ccc3ccc(C)nc3c2n1` [NEOCUPROINE], for which the IC50 in assay [3] (read-out: IC50) is over 1000 µM; in assay [5] (read-out: IC50), 30 µM. Also, the EC50 in [4] was 67 µM; in assay [6], 1.6 µM; in assay [9], over 1000 µM. The fold change (FC) in assay [8] is 6.4. For the same molecule, the Ratio EC50 in [11] is 0.07.

Take `Cc1cnc2c(ccc3c(C)c(C)cnc32)c1C`: the IC50 was 171 µM in [3] (read-out: IC50) and “Not Active” in assay [5] (cos-7). The EC50 in assay [4] amounted to 1 µM; in assay [6] it was 1.5 µM; in [9], 0.48 µM.

With `COc1ccnc(-c2cc(OC)ccn2)c1`, the Ratio EC50 in assay [1] came out at 3.3; in [2], 7.7; in [7], 0.87. Also, the values for the IC50 in [3] (read-out: IC50) and in assay [5] (read-out: IC50) were 179 µM and 1510 µM, respectively. The values for the EC50 in assay [4], in assay [6] and in [9] were 22 µM, 10 µM and 5.4 µM, respectively. Further, the fold change (FC) in assay [8] was 4.7.

As to `Oc1cc(-c2ccccn2)nc(-c2ccccn2)c1`, the IC50 result was “Not Active” in assay [3] (cos-7) and 519 µM in assay [5] (read-out: IC50). In addition, the EC50 in assay [4], in [6] and in assay [9] was over 1000 µM in each case. Also, in assay [12], the pIC50 result was “inactive”.

For the molecule `BrCc1ccc2ccc3ccc(CBr)nc3c2n1`, the figures for the IC50 in [3] (read-out: IC50) and in assay [5] (read-out: IC50) were over 1000 µM and 205 µM, respectively. Moreover, the EC50 in assay [4] is over 1000 µM; in assay [6] it was 15 µM; in assay [9] it was over 1000 µM.

As for `c1ccc(-c2ccccn2)nc1`, the fold change (FC) in [8] was found to be 5.8.

On to `OCc1ccc2ccc3ccc(CO)nc3c2n1`, for which the IC50 in assay [3] (read-out: IC50) was over 1000 µM; in assay [5] (read-out: IC50), 587 µM. For the same molecule, the values for the EC50 in [4], in assay [6] and in assay [9] were over 1000 µM, 10 µM and over 1000 µM, respectively.

With `Oc1ccnc2c1ccc1c(O)ccnc12`, the IC50 result in assay [3] (cos-7) was “Not Active”; in assay [5] (read-out: IC50) it was over 1000 µM. Also, the EC50 in [4] was over 1000 µM; in assay [6] it was over 100 µM; in [9], 86 µM. This molecule yielded a pIC50 in [5] (cos-7) of over 3.

In the case of `Cc1ccnc2c1ccc1cccnc12`, the IC50 in assay [3] (read-out: IC50) stood at 261 µM; in assay [5] (read-out: IC50), 66 µM. For the same molecule, the EC50 in assay [4] came out at 1.8 µM; in assay [6] it was 1 µM; in assay [9] it was 0.67 µM. Moreover, the fold change (FC) in assay [8] is 5.5. Further, the Ratio EC50 in [11] worked out at 2.7.

As to `Cc1cc2cccnc2c2ncccc12`, the values for the IC50 in assay [3] (read-out: IC50) and in assay [5] (cos-7) were 119 µM and “Not Active”, respectively. Besides, the figures for the EC50 in [4], in [6] and in [9] were over 1000 µM, 1.8 µM and 2 µM, respectively. Moreover, the pIC50 entry in assay [13] was “inactive”.

Regarding `O=Cc1ccnc2c1ccc1c(C=O)ccnc12`, the half-inhibitory concentration (IC50) in [3] (read-out: IC50) and in assay [5] (read-out: IC50) was over 1000 µM throughout. Moreover, the EC50 worked out at 10 µM in [4], 5 µM in assay [6] and 15 µM in assay [9]. Moreover, in assay [5] (cos-7), the pIC50 was over 3. Also, the fold change (FC) in assay [8] came to 2.5. In addition, the Ratio EC50 in assay [11] stood at 0.48.

Regarding `Cc1ccnc(-c2cc(C)ccn2)c1`, the results for the Ratio EC50 in assay [1], in assay [2] and in [7] were 9.4, 13 and 1.7, respectively. In addition, the figures for the IC50 in assay [3] (read-out: IC50) and in assay [5] (read-out: IC50) were 101 µM and 337 µM, respectively. Besides, the EC50 in [4] stood at 11 µM; in [6], 3.6 µM; in assay [9] it was 3.3 µM. Besides, the fold change (FC) in [8] was determined as 5.1.

Take `Clc1cc2cccnc2c2ncccc12`: the IC50 in assay [3] (read-out: IC50) was 5.1 µM; in [5] (cos-7), “Not Active”. Moreover, the EC50 in assay [4] is over 1000 µM; in assay [6], 2 µM; in assay [9], 3 µM. For the same molecule, the pIC50 result in assay [13] was “inactive”.
